Measured values: ChEMBL document CHEMBL3588757, “Structure-based design, synthesis and biological testing of piperazine-linked bis-epipodophyllotoxin etoposide analogs” (Bioorg Med Chem, 2015)

Tests used:
Format in all cases: functional
KM12 [1] = experiment: Cytotoxicity against human KM12 cells assessed as cell growth at 50 uM by SRB assay; details: read-out: Activity
SF-268 = experiment: Cytotoxicity against human SF268 cells assessed as cell growth at 50 uM by SRB assay; details: read-out: Activity
SF-295 = experiment: Cytotoxicity against human SF295 cells assessed as cell growth at 50 uM by SRB assay; details: read-out: Activity
LOX IMVI = experiment: Cytotoxicity against human LOXIMVI cells assessed as cell growth at 50 uM by SRB assay; details: read-out: Activity
[2] = Cytotoxicity against human NCI-ADR-RES cells assessed as cell growth at 50 uM by SRB assay; details: read-out: Activity
UO-31 [3] = experiment: Cytotoxicity against human UO31 cells assessed as cell growth at 50 uM by SRB assay; details: read-out: Activity
[4] = Cytotoxicity against human Hs578T cells assessed as cell growth at 50 uM by SRB assay; details: Hs-578T, read-out: Activity
How it was run: (§1)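 Measured in the NCI-60 human tumour cell line panel using five-dose testing. Growth was recorded at each dose for each cell line, and a GI50 was derived for each line.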

NCI-H460 = experiment: Cytotoxicity against human NCI-H460 cells by SRB assay
How it was run: (§2)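 NCI-60 panel screen; 5-dose testing giving GI50 per cell line, plus a single 10 µM one-dose test. Method details not given beyond the NCI screen.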

COLO 205 = experiment: Cytotoxicity against human COLO205 cells by SRB assay
SF-539 = experiment: Cytotoxicity against human SF539 cells by SRB assay; how it was run: as §2
SNB-19 [5] = experiment: Cytotoxicity against human SNB19 cells by SRB assay; how it was run: as §2
M14 = experiment: Cytotoxicity against human M14 cells by SRB assay; how it was run: as §2
IGROV-1 = experiment: Cytotoxicity against human IGROV1 cells by SRB assay; how it was run: as §2
T47D = experiment: Cytotoxicity against human T47D cells by SRB assay; how it was run: as §2
786-0 [6] = experiment: Cytotoxicity against human 786-0 cells assessed as cell growth at 0.005 uM by SRB assay; details: read-out: Activity
MOLT-4 [7] = experiment: Cytotoxicity against human MOLT4 cells assessed as cell growth at 0.05 uM by SRB assay; details: read-out: Activity
HOP-92 = experiment: Cytotoxicity against human HOP92 cells assessed as cell growth at 0.05 uM by SRB assay; details: read-out: Activity; how it was run: as §1
HCT-15 = experiment: Cytotoxicity against human HCT15 cells assessed as cell growth at 0.05 uM by SRB assay; details: read-out: Activity; how it was run: as §1
PC-3 = experiment: Cytotoxicity against human PC3 cells assessed as cell growth at 0.05 uM by SRB assay; details: read-out: Activity
MDA-MB-231 = experiment: Cytotoxicity against human MDA-MB-231/ATCC cells assessed as cell growth at 0.05 uM by SRB assay; details: read-out: Activity
RPMI-8226 = experiment: Cytotoxicity against human RPMI8226 cells assessed as cell growth at 0.5 uM by SRB assay; details: read-out: Activity
HOP-62 = experiment: Cytotoxicity against human HOP62 cells assessed as cell growth at 0.5 uM by SRB assay; details: read-out: Activity; how it was run: as §1
NCI-H522 = experiment: Cytotoxicity against human NCI-H522 cells assessed as cell growth at 0.5 uM by SRB assay; details: read-out: Activity
KM12 [8] = experiment: Cytotoxicity against human KM12 cells assessed as cell growth at 0.5 uM by SRB assay; details: read-out: Activity
SW-620 = experiment: Cytotoxicity against human SW620 cells assessed as cell growth at 0.5 uM by SRB assay; details: read-out: Activity
SK-MEL-2 = experiment: Cytotoxicity against human SK-MEL-2 cells assessed as cell growth at 0.5 uM by SRB assay; details: read-out: Activity
OVCAR-4 = experiment: Cytotoxicity against human OVCAR4 cells assessed as cell growth at 0.5 uM by SRB assay; details: read-out: Activity
786-0 [9] = experiment: Cytotoxicity against human 786-0 cells assessed as cell growth at 0.5 uM by SRB assay; details: read-out: Activity
CAKI-1 [10] = experiment: Cytotoxicity against human Caki1 cells assessed as cell growth at 0.5 uM by SRB assay; details: read-out: Activity
RXF 393 = experiment: Cytotoxicity against human RXF393 cells assessed as cell growth at 0.5 uM by SRB assay; details: read-out: Activity
UO-31 [11] = experiment: Cytotoxicity against human UO31 cells assessed as cell growth at 0.5 uM by SRB assay; details: read-out: Activity
[12] = Cytotoxicity against human Hs578T cells assessed as cell growth at 0.5 uM by SRB assay; details: Hs-578T, read-out: Activity; how it was run: as §1
CCRF-CEM [13] = experiment: Cytotoxicity against human CCRF-CEM cells assessed as cell growth at 5 uM by SRB assay; details: read-out: Activity
HL-60(TB) = experiment: Cytotoxicity against human HL-60(TB) cells assessed as cell growth at 5 uM by SRB assay; details: read-out: Activity; how it was run: as §1
SNB-19 [14] = experiment: Cytotoxicity against human SNB19 cells assessed as cell growth at 5 uM by SRB assay; details: read-out: Activity
SK-MEL-5 = experiment: Cytotoxicity against human SK-MEL-5 cells assessed as cell growth at 5 uM by SRB assay; details: read-out: Activity
UACC-62 = experiment: Cytotoxicity against human UACC62 cells assessed as cell growth at 5 uM by SRB assay; details: read-out: Activity
OVCAR-3 = experiment: Cytotoxicity against human OVCAR3 cells assessed as cell growth at 5 uM by SRB assay; details: read-out: Activity
[15] = Cytotoxicity against human NCI-ADR-RES cells assessed as cell growth at 5 uM by SRB assay; details: read-out: Activity
CAKI-1 [16] = experiment: Cytotoxicity against human Caki1 cells assessed as cell growth at 5 uM by SRB assay; details: read-out: Activity
CCRF-CEM [17] = experiment: Cytotoxicity against human CCRF-CEM cells assessed as cell growth at 50 uM by SRB assay; details: read-out: Activity
MOLT-4 [18] = experiment: Cytotoxicity against human MOLT4 cells assessed as cell growth at 50 uM by SRB assay; details: read-out: Activity
NCI-H226 = experiment: Cytotoxicity against human NCI-H226 cells assessed as cell growth at 50 uM by SRB assay; details: read-out: Activity
[19] = read-out: LC50 (the source's name)
[20] = read-out: pLC50 (the source's name) (converted)

COc1cc([C@@H]2c3cc4c(cc3[C@@H](NC(=O)CN3CCN(CCCCCCN5CCN(CC(=O)N[C@@H]6c7cc8c(cc7[C@@H](c7cc(OC)c(O)c(OC)c7)[C@H]7C(=O)OC[C@@H]76)OCO8)CC5)CC3)[C@H]3COC(=O)[C@H]23)OCO4)cc(OC)c1O
growth at 50 µM (KM12 [1]): 10% | growth at 50 µM (SF-268): 10% | growth at 50 µM (SF-295): 1% | growth at 50 µM (LOX IMVI): -8% | growth at 50 µM [2]: 87% | growth at 50 µM (UO-31 [3]): 64% | growth at 50 µM [4]: 9% | GI50 (NCI-H460; read-out: GI50): 0.261 µM | CC50 (NCI-H460; [19]): > 50 µM | TGI (NCI-H460; read-out: TGI): 9.45 µM | GI50 (NCI-H460; read-out: pGI50 (converted)): 0.263 µM | CC50 (NCI-H460; [20]): > 50.1 µM | TGI (NCI-H460; read-out: pTGI (converted)): 9.55 µM | GI50 (COLO 205; read-out: GI50): 5.79 µM | CC50 (COLO 205; [19]): > 50 µM | TGI (COLO 205; read-out: TGI): 44.7 µM | GI50 (COLO 205; read-out: pGI50 (converted)): 5.75 µM | CC50 (COLO 205; [20]): > 50.1 µM | TGI (COLO 205; read-out: pTGI (converted)): 44.7 µM | GI50 (SF-539; read-out: GI50): 0.898 µM | CC50 (SF-539; [19]): > 50 µM | TGI (SF-539; read-out: TGI): 3.57 µM | GI50 (SF-539; read-out: pGI50 (converted)): 0.891 µM | CC50 (SF-539; [20]): > 50.1 µM | TGI (SF-539; read-out: pTGI (converted)): 3.55 µM | GI50 (SNB-19 [5]; read-out: GI50): 1.03 µM | CC50 (SNB-19 [5]; [19]): > 50 µM | TGI (SNB-19 [5]; read-out: TGI): > 50 µM | GI50 (SNB-19 [5]; read-out: pGI50 (converted)): 1.02 µM | CC50 (SNB-19 [5]; [20]): > 50.1 µM | TGI (SNB-19 [5]; read-out: pTGI (converted)): > 50.1 µM | GI50 (M14; read-out: GI50): 2.31 µM | CC50 (M14; [19]): > 50 µM | TGI (M14; read-out: TGI): 22.1 µM | GI50 (M14; read-out: pGI50 (converted)): 2.29 µM | CC50 (M14; [20]): > 50.1 µM | TGI (M14; read-out: pTGI (converted)): 21.9 µM | GI50 (IGROV-1; read-out: GI50): 40 µM | CC50 (IGROV-1; [19]): > 50 µM | TGI (IGROV-1; read-out: TGI): > 50 µM | GI50 (IGROV-1; read-out: pGI50 (converted)): 39.8 µM | CC50 (IGROV-1; [20]): > 50.1 µM | TGI (IGROV-1; read-out: pTGI (converted)): > 50.1 µM | GI50 (T47D; read-out: GI50): 2.01 µM | CC50 (T47D; [19]): > 50 µM | TGI (T47D; read-out: TGI): > 50 µM | GI50 (T47D; read-out: pGI50 (converted)): 2 µM | CC50 (T47D; [20]): > 50.1 µM | TGI (T47D; read-out: pTGI (converted)): > 50.1 µM | growth at 0.005 µM (786-0 [6]): 89% | growth at 0.05 µM (MOLT-4 [7]): 105% | growth at 0.05 µM (HOP-92): 82% | growth at 0.05 µM (HCT-15): 93% | growth at 0.05 µM (PC-3): 90% | growth at 0.05 µM (MDA-MB-231): 94% | growth at 0.5 µM (RPMI-8226): 67% | growth at 0.5 µM (HOP-62): 98% | growth at 0.5 µM (NCI-H522): 75% | growth at 0.5 µM (KM12 [8]): 81% | growth at 0.5 µM (SW-620): 63% | growth at 0.5 µM (SK-MEL-2): 105% | growth at 0.5 µM (OVCAR-4): 90% | growth at 0.5 µM (786-0 [9]): 82% | growth at 0.5 µM (CAKI-1 [10]): 88% | growth at 0.5 µM (RXF 393): 91% | growth at 0.5 µM (UO-31 [11]): 92% | growth at 0.5 µM [12]: 77% | growth at 5 µM (CCRF-CEM [13]): 7% | growth at 5 µM (HL-60(TB)): 6% | growth at 5 µM (SNB-19 [14]): 15% | growth at 5 µM (SK-MEL-5): 57% | growth at 5 µM (UACC-62): 29% | growth at 5 µM (OVCAR-3): 63% | growth at 5 µM [15]: 107% | growth at 5 µM (CAKI-1 [16]): 80% | growth at 50 µM (CCRF-CEM [17]): 7% | growth at 50 µM (MOLT-4 [18]): 5% | growth at 50 µM (NCI-H226): -2%
